Screening results from PubChem.
RGS4 act: RGS4 potentiation or activation; HEK293 M3R/inducible RGS4, carbachol calcium flux Fluo4; stronger effect = lower value; B-score at 10 µM; 310,000 tested, 0.92% active; AID 463111;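 active means B-score of the integrated calcium signal more than 4 SD below the library mean, with starting fluorescence not abnormally high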;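 further: negative B-score means reduced calcium response which marks RGS4 activation or potentiation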
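Assay system: HEK293 FlpIn-TREx cells, stable M3R, doxycycline-inducible RGS4 / Probe or stimulus: carbachol, ECmax concentration / Times: overnight RGS4 induction, 30 min dye load 37 °C, 20 min compound RT / Signal: kinetic calcium fluorescence imaging with Fluo4-AM dye, 2 µM / Measure: Agonist-evoked peak-minus-minimum fluorescence over baseline, integrated ratio, B score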
RGS4 block: human RGS4 inhibition | 310,000 tested, 0.45% active | AID 463165 | HEK293 M3R/RGS4 inducible, Fluo-4 calcium flux; stronger effect = higher value; triggered by carbachol at its EC20 | B-score at 10 µM;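 active means B-score, a plate-corrected calcium signal, over three deviations above library mean, with baseline fluorescence within five deviations of library mean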;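 further: RGS4 expression induced by doxycycline in cells with stable M3 receptor; B-score is computed from the integrated fluorescence ratio over baseline after carbachol; higher B-score means a larger calcium signal and so more RGS4 inhibition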
Target sequence (P49798 whole entry, looked up): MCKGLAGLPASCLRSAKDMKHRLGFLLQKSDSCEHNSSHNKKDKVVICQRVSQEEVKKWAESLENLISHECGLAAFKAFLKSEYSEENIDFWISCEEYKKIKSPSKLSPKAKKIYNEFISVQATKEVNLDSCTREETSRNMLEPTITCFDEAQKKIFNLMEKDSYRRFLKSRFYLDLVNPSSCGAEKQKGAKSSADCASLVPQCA
MrgX1 agonist: human MrgX1 receptor agonism, primary screen; MrgX1-HEK293 cells, Fluo-4 calcium fluorescence, agonist mode; stronger effect = higher value; B-score at 10 µM; 310,000 tested, 0.44% active;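 active means calcium response B-score plate-corrected fluorescence ratio at least 3 library SD, with starting fluorescence B-score inside 5 SD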
Target sequence (Q96LB2 whole entry, looked up): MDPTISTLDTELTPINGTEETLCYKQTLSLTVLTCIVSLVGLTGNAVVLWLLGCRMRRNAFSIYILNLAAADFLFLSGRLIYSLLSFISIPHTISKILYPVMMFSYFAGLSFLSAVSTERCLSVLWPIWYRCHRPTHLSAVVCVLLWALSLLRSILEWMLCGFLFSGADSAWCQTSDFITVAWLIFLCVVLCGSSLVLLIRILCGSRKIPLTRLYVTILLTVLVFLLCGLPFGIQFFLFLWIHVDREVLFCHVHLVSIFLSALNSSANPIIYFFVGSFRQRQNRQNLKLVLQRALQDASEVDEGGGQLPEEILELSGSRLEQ
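Material – MrgX1-expressing HEK293 cells · Input – 15,000 cells seeded per well · Dosing – compound as first of three additions · Times – overnight seeding, then 1 h dark dye loading · Measured by – kinetic Fluo-4 NW fluorescence of intracellular calcium · Read-out – B-scored fluorescence response ratio · Benchmarks – positive and negative control wells on each plate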
MrgX1 antag: human MrgX1 receptor antagonism, primary screen; 310,000 tested, 1.3% active; MRGX1-HEK293 calcium flux, Fluo-4, BAM8-22 antagonism; stronger effect = lower value; B-score at 10 µM;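 active means calcium-response B-score plate-corrected more than 3 library SD below zero, starting fluorescence within 5 deviations, no agonist response on first addition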;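 further: peak minus trough fluorescence over baseline after final BAM8-22 challenge near maximal dose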
MrgX1 allo act: human MrgX1 positive allosteric modulation, primary screen. B-score at 10 µM. 310,000 tested, 0.63% active. MrgX1-HEK293, Fluo-4 calcium flux, FDSS; stronger effect = higher value. Q96LB2;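 active means plate-corrected calcium response at least 3 library SD above typical, normal starting fluorescence, not activating the receptor alone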;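 further: compound read alongside a low EC10 to EC30 dose of BAM8-22 agonist; peak minus trough fluorescence over baseline measured at the second addition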
MrgX1 antag conf: human MrgX1 receptor antagonism, re-confirmation screen; 2,300 tested, 19% active; AID 602420; remaining BAM8-22 calcium response % of control (stronger effect = lower value), % at 10 µM; shares compounds with MrgX1 antag; MrgX1-HEK293, BAM8-22 calcium flux, Fluo-4; stronger effect = lower value;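 active means remaining agonist calcium response no higher than 100% minus 3 SD of agonist-only control wells, with starting fluorescence near control levels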;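 further: agonist BAM8-22 given at a near maximal EC90 to ECmax level; peak minus minimum fluorescence divided by baseline after agonist addition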
HEK293 Ca flux: MrgX1 antagonist counter-screen hit in parental HEK293 cells; shares compounds with MrgX1 antag; Fluo-4 calcium fluorescence, FDSS; fluorescence ratio F(max-min)/F0 at 10 µM; 4,000 tested, 2% active;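 active means duplicate-averaged calcium fluorescence ratio at least three times the standard deviation of buffer wells, a nonspecific response in parental cells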
HEK293 Ca counter: MrgX1 allosteric activator counter-screen hit in parental HEK293 cells; shares compounds with MrgX1 antag; parental HEK293 calcium flux, Fluo-4 fluorescence ratio; stronger effect = higher value; fluorescence ratio F(max-min)/F0 at 10 µM; 4,000 tested, 0.4% active; AID 624114;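 active means calcium fluorescence ratio, averaged over duplicates, at least 3 SD of the buffer-well ratio, meaning a nonspecific response in receptor-free cells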;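 further: untransfected parental HEK293 lacking MrgX1 used as counterscreen for MrgX1 allosteric activators; fluorescence change taken during the second addition on a kinetic imager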
HEK293 Ca cntr2: counter-screen for MrgX1 activators: effect in parental HEK293 cells; shares compounds with MrgX1 antag; Fluo-4 calcium fluorescence (FDSS); stronger effect = higher value; fluorescence ratio F(max-min)/F0 at 10 µM; 4,000 tested, 8.7% active; AID 624115;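 active means calcium fluorescence ratio at least three times the spread of buffer wells, meaning a non-specific response in parental cells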
Numbers without * were called inactive; i = inactive; · = no result shown. Rows were chosen to be rich in hits. Some 3.5% of all compounds tested hit in one or more screens of this group.

SMILES | RGS4 act | RGS4 block | MrgX1 agonist | MrgX1 antag | MrgX1 allo act | MrgX1 antag conf | HEK293 Ca flux | HEK293 Ca counter | HEK293 Ca cntr2
CC(NC(=O)C1CCCN1S(=O)(=O)c1cccc2cccnc12)c1ccccc1 (configuration not stated) | i | i | i | i | i | · | · | · | ·
CCC(NC(=O)CCc1c(C)c2cc3c(-c4ccccc4)coc3cc2oc1=O)C(=O)O (configuration not stated) | i | i | i | i | i | · | · | · | ·
CCCCN(C)C(=S)Nc1ccc(Oc2ccccc2)cc1 | i | i | i | -6.3* | i | i | i | i | i
COc1cccc(CNc2ccccn2)c1O | i | i | i | i | i | · | · | · | ·
Cc1cc(C)c(OCC(O)CN2CCN(c3ccccn3)CC2)c(C)c1 (configuration not stated) | i | i | i | i | i | · | · | · | ·
O=C(NC1=NC2CCCCC2N1)c1ccccc1 (configuration not stated) | · | · | i | i | i | · | · | · | ·
CCc1nc(SCC(=O)Nc2ccc(N(C)C)cc2)c2ccccc2n1 | i | i | i | i | i | · | · | · | ·
Cc1cccc(N2CCN(C(=O)c3ccc(N4CCCC4=O)cc3)CC2C)c1 (configuration not stated) | i | i | i | -4.9* | i | i | i | i | i
O=c1c2ccccc2nc2c3ccccc3c(NCc3cccnc3)nn12 | i | i | i | i | i | · | · | · | ·
COc1ccc(CCNc2cc(=O)[nH]c(N)n2)cc1 | i | i | i | -6.8* | i | i | i | i | i
Cc1cc(C)c(S(=O)(=O)N2CCCc3ccccc32)c(C)c1 | i | i | i | -7.1* | i | i | i | i | 52*
CNc1c(C(=O)O)ccc2c1C(=O)c1ccccc1C2=O | i | i | i | -8.6* | i | i | i | i | i
Cc1cc(NC(=O)CSc2ccc(-c3ccc(Br)cc3)nn2)no1 | i | i | i | -8.2* | i | i | i | i | i
O=C(CN(C(=O)CCC(=O)Nc1ccccn1)c1cccc(F)c1)NCc1ccco1 | i | i | i | i | i | · | · | · | ·
O=C(NCCN1CCOCC1)c1cc(-c2ccccc2Cl)nc2ccccc12 | i | i | i | i | i | · | · | · | ·
O=C(Cn1cc2c(n1)CCCC2)N1CCOCC1 | i | i | i | -5.4* | i | i | i | i | i
Cc1ccc(NC(=O)NC2CCCc3ccccc32)cc1 (configuration not stated) | i | i | i | -5.3* | i | i | i | i | i
O=C(CSc1ccccc1)Nc1ccc(N2CCOCC2)c(F)c1 | i | i | i | i | i | · | · | · | ·
CC(=O)c1ccccc1NC(=O)CCCNC(=O)c1ccc(Cl)cc1 | i | i | i | i | i | · | · | · | ·
Cc1ccc(S(=O)(=O)c2cc3c(=O)n4ccccc4nc3n(Cc3ccco3)c2=N)cc1 | i | i | i | -4.6* | i | 76%* | i | i | i
CC1CCC(NC(=O)C2COc3ccccc3O2)CC1 (configuration not stated) | i | i | i | i | i | · | · | · | ·
O=C(CSc1nnc(CNC(=O)c2cccs2)o1)NC1CCCCC1 | i | i | i | -7.1* | i | i | i | i | i
Cc1cc(-c2ccco2)n2c(nc3ccccc32)c1C#N | i | i | i | i | i | · | · | · | ·
CCN1C(=O)C(CC(=O)NCc2ccc(Cl)cc2)N(CC)C1=O (configuration not stated) | i | i | i | -5.1* | i | i | i | i | i
CCn1c(SCC(=O)Nc2nncs2)nnc1C(C)NC(=O)c1ccccc1Br (configuration not stated) | i | i | i | i | i | · | · | · | ·
SMILES | RGS4 act | RGS4 block | MrgX1 agonist | MrgX1 antag | MrgX1 allo act | MrgX1 antag conf | HEK293 Ca flux | HEK293 Ca counter | HEK293 Ca cntr2
CN(CC(=O)Nc1c(Cl)cccc1Cl)C(=O)C1CSC2(C)CCC(=O)N12 (configuration not stated) | i | i | i | -6.8* | i | i | i | i | i
CCOC(=O)C1CCN(c2ncnc3c2cnn3-c2ccccc2)CC1 | i | i | i | -5* | i | i | i | i | i
C#CCOCCOCCOCCNc1nc(N2CCN(C(=O)CCCCCCCCCCNC(=O)[C@H]([C@@H](C)CC)n3cc(CCCCCN)nn3)CC2)nc(N2CCN(C(=O)CCCCCCCCCCNC(=O)[C@@H]([C@H](C)O)n3cc(C)nn3)CC2)n1 | · | · | i | i | i | · | · | · | ·
CC(=O)c1cccc(S(=O)(=O)NC2CC2)c1 | i | i | i | -6.8* | i | i | i | i | i
Cc1cc(C)cc(C(=O)NCC(=O)OCC(=O)N(C)c2ccccc2)c1 | i | i | i | -5.1* | i | i | i | i | i
O=C(c1ccc(Cl)c(S(=O)(=O)N2CCOCC2)c1)N1CCN(c2ccccc2)CC1 | i | i | i | -4.6* | i | i | i | i | i
CC(Nc1nc(-c2ccc(F)cc2)cs1)c1nc2cc(Cl)c(N3CCCCC3)cc2n1CCCO (configuration not stated) | i | i | i | i | i | · | · | · | ·
Cc1cc(C(=O)N2CC=C(c3ccccc3)CC2)c2ccccc2n1 | i | i | i | -4.7* | i | i | i | i | i
O=C(c1cc(-c2ccc(Cl)cc2Cl)on1)N1CCCCCC1 | i | i | i | -5.3* | i | i | i | i | i
O=C(/C=C/c1ccc([N+](=O)[O-])s1)N1CCCCC1 | i | i | i | i | i | · | · | · | ·
CC(C)NC(=O)CC1Nc2c3ccccc3nc(=S)n2C1=O (configuration not stated) | i | i | i | -5.3* | i | i | i | i | i
Fc1c(CSC(=S)N2CCOCC2)cccc1CSC(=S)N1CCOCC1 | i | i | i | i | i | · | · | · | ·
C=CCc1c(C)nc2c(C(=O)O)cnn2c1C | i | i | i | -4.6* | i | i | i | i | i
Cc1ccc(C(c2nnnn2C2CCCC2)N2CCN3CCCC3C2)cc1 (configuration not stated) | i | i | i | -6.4* | i | i | i | i | i
O=C(CN(c1ccccn1)S(=O)(=O)c1ccc(F)cc1)Nc1ccc(F)cc1F | i | i | i | -5.6* | i | i | i | i | i
